Experimental findings from ChEMBL document CHEMBL3826892, “Second-Generation Phenylthiazole Antibiotics with Enhanced Pharmacokinetic Properties” (J Med Chem, 2016) are described below.

≈ marks a conversion by molar mass, not a printed value.

Data set [1] deals with Staphylococcus aureus. The experiment in a line: Antimicrobial activity against methicillin-resistant Staphylococcus aureus RCMB 2658 clinical isolate after 20 hrs by broth microdilution method. Format: functional. The settings on record: RCMB 2658, 20 h. The procedure, abridged:
(§1)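 CLSI broth microdilution in cation-adjusted Mueller Hinton broth. Compounds were serially diluted in triplicate and plates held at 37 °C for 20 h. MIC was taken by eye as the lowest concentration with no visible growth, and the average of the triplicate determinations is reported.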
In general terms: Broth dilution looks for growth in wells or tubes with falling amounts of substance.

A short description of data set [2]: Aqueous solubility of the compound in PBS after 2 hrs by turbidity assay. Format: physicochemical. Put shortly:
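Serial dilutions were made […] and diluted 100-fold into PBS. After 2 h, turbidity was read at 540 nm with pre-addition background subtracted. Turbidity was taken as absorbance > blank mean + 3 SD. Solubility limit is the highest concentration with no turbidity.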

Data set [3] can be described thus: Apparent permeability across apical to basolateral side in human Caco2 cells at pH 6.5 after 2 hrs by LC/MS/MS analysis. Format: ADME, cell-based. To be noted: Caco-2, pH 6.5. Put shortly:
(§2)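 Caco-2 cells were grown and differentiated for 3 weeks, fed every 2 days. Compound was added to the apical or basolateral side and measured on the opposite side after 2 h by LC/MS/MS. Apical buffer was pH 6.5 transport buffer (glucose, 10 mM HEPES, HBSS) with 100 μM Lucifer yellow; basolateral buffer was pH 7.4. Lucifer yellow fluorescence checked monolayer integrity. Papp = (dQ/dt)/C₀A; efflux ratio = Papp(B→A)/Papp(A→B).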

Data set [4] in a line: Efflux ratio of apparent permeability from basolateral to apical side over apical to basolateral side in human Caco2 cells after 2 hrs by LC/MS/MS analysis. Format: ADME, cell-based. To be noted: Caco-2. Put shortly:
as §2

A short description of data set [5]: Apparent permeability across basolateral to apical side in human Caco2 cells at pH 7.4 after 2 hrs by LC/MS/MS analysis. The settings on record: Caco-2, pH 7.4. (Caco-2 monolayers are a common model of the intestinal barrier.)
In data set [6] the test system is Staphylococcus aureus. Nature of the data set: Bactericidal activity against methicillin-resistant Staphylococcus aureus USA200 NRS383 clinical isolate after 20 hrs by broth microdilution method. Format: functional. The settings on record: USA200 NRS383, 20 h.
The test system of data set [7] is Staphylococcus aureus. The experiment in a line: Bactericidal activity against methicillin-resistant Staphylococcus aureus USA400 NRS123 clinical isolate after 20 hrs by broth microdilution method. Format: functional. The settings on record: USA400 NRS123, 20 h.
Data set [8] deals with Staphylococcus aureus. The experiment in a line: Bactericidal activity against methicillin-resistant Staphylococcus aureus NRS119 clinical isolate after 20 hrs by broth microdilution method. Format: functional. To be noted: NRS119, 20 h.
Data set [9] has as its system Enterococcus faecium. The experiment in a line: Bactericidal activity against vancomycin-resistant Enterococcus faecium ATCC 700221 after 20 hrs by broth microdilution method. Format: functional. The settings on record: ATCC 700221, 20 h.
In data set [10] the test system is Staphylococcus aureus. Nature of the data set: Bactericidal activity against methicillin-resistant Staphylococcus aureus USA100 NRS382 clinical isolate after 20 hrs by broth microdilution method. Format: functional. To be noted: USA100 NRS382, 20 h.
Data set [11] deals with Staphylococcus aureus. The experiment in a line: Bactericidal activity against vancomycin-resistant Staphylococcus aureus 10 clinical isolate after 20 hrs by broth microdilution method. Format: functional. The settings on record: isolate 10, 20 h.
In data set [12] the test system is Staphylococcus aureus. The experiment in a line: Antimicrobial activity against vancomycin-resistant Staphylococcus aureus 10 clinical isolate after 20 hrs by broth microdilution method. To be noted: isolate 10, 20 h. Format: functional. The procedure, abridged:
as §1

Data set [13] deals with Staphylococcus aureus. The experiment in a line: Bactericidal activity against methicillin-sensitive Staphylococcus aureus NRS72 clinical isolate after 20 hrs by broth microdilution method. To be noted: NRS72, 20 h. Format: functional.
For data set [14], the system named is Enterococcus faecium. Nature of the data set: Antimicrobial activity against vancomycin-resistant Enterococcus faecium ATCC 700221 after 20 hrs by broth microdilution method. Format: functional. To be noted: ATCC 700221, 20 h. Put shortly: as §1
The subject of data set [15] is Staphylococcus aureus. Nature of the data set: Bactericidal activity against methicillin-resistant Staphylococcus aureus USA300 NRS384 clinical isolate after 20 hrs by broth microdilution method. Format: functional. To be noted: USA300 NRS384, 20 h.
The test system of data set [16] is Staphylococcus aureus. Nature of the data set: Bactericidal activity against methicillin-resistant Staphylococcus aureus USA300 assessed as time required to reduce bacterial inoculum to zero colony forming units at 3 times MIC by time kill assay. Format: functional. Put shortly: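 Samples taken at 2, 4, 6, 8, 10, 12 and 24 h were serially diluted in PBS and plated on trypticase soy agar. Viable CFU/mL were counted after at least 16 h at 37 °C.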

In data set [17] the test system is Staphylococcus aureus. The experiment in a line: Antimicrobial activity against methicillin-resistant Staphylococcus aureus USA300 NRS384 clinical isolate after 20 hrs by broth microdilution method. Format: functional. The settings on record: USA300 NRS384, 20 h. Put shortly: as §1
Data set [18] concerns Staphylococcus aureus. The experiment in a line: Antimicrobial activity against methicillin-resistant Staphylococcus aureus USA200 NRS383 clinical isolate after 20 hrs by broth microdilution method. Format: functional. To be noted: USA200 NRS383, 20 h. Put shortly: as §1
In data set [19] the test system is Staphylococcus aureus. The experiment in a line: Antimicrobial activity against methicillin-resistant Staphylococcus aureus NRS119 clinical isolate after 20 hrs by broth microdilution method. Format: functional. To be noted: NRS119, 20 h. Put shortly: as §1
The test system of data set [20] is Staphylococcus aureus. The experiment in a line: Antimicrobial activity against methicillin-sensitive Staphylococcus aureus NRS72 clinical isolate after 20 hrs by broth microdilution method. To be noted: NRS72, 20 h. Format: functional. The procedure, abridged:
as §1

The test system of data set [21] is Staphylococcus aureus. The experiment in a line: Antimicrobial activity against methicillin-resistant Staphylococcus aureus USA400 NRS123 clinical isolate after 20 hrs by broth microdilution method. Format: functional. To be noted: USA400 NRS123, 20 h. Put shortly: as §1
Data set [22] has as its system Staphylococcus aureus. Nature of the data set: Antimicrobial activity against methicillin-resistant Staphylococcus aureus USA100 NRS382 clinical isolate after 20 hrs by broth microdilution method. Format: functional. The settings on record: USA100 NRS382, 20 h. The procedure, abridged: as §1

As a reminder, the MIC is the least concentration at which growth counts as inhibited. Molecule `CCCCc1ccc(-c2nc(C)c(-c3ccnc(NC(N)=S)n3)s2)cc1` displayed a minimal inhibitory concentration (MIC) in data set [1] greater than 25 µg/mL.
Still for that read-out and setting: the result for `Cc1nc(-c2ccc(C3=CCC(C)C3)cc2)sc1-c1ccnc(N)n1` (stereo not drawn) reads 3.8 µg/mL (≈ 10.9 µM); that for `Cc1nc(-c2ccc(C=C3CCCC3)cc2)sc1-c1ccnc(N)n1`, 1.17 µg/mL (≈ 3.36 µM).
As a reminder, the solubility (kinetic) is solubility judged after dilution from a stock solution rather than from solid. In the case of `CCCCc1ccc(-c2nc(C)c(-c3ccnc(NC(=N)N(C)C)n3)s2)cc1`, the kinetic solubility at 2 h in data set [2] turned out to be 53 µM (≈ 20.9 µg/mL). In data set [1], the MIC was found to be 0.78 µg/mL (≈ 1.98 µM).
Consider `CCCCc1ccc(-c2nc(C)c(C(=O)/C=C/N(C)C)s2)cc1`, for which the minimal inhibitory concentration (MIC) in data set [1] was greater than 25 µg/mL.
`CCCCc1ccc(-c2nc(C)c(-c3ccnc(-n4cccn4)n3)s2)cc1`: the MIC in data set [1] was greater than 25 µg/mL.
The term Papp A→B denotes the apparent permeability from the apical to the basolateral side of a cell layer. A word on the efflux ratio: it is a quotient of directional permeabilities that is used to spot active efflux. A word on the Papp B→A: it is the apparent permeability from the basolateral to the apical side of a cell layer. Regarding `CCCCc1ccc(-c2nc(C)c(-c3ccnc(N)n3)s2)cc1`, the apical-to-basolateral permeability (Papp A→B) at 2 h in [3] was determined as 14.9 ×10⁻⁶ cm/s. Besides, the efflux ratio at 2 h in data set [4] was determined as 1.1. The molecule further gave a solubility (kinetic) at 2 h in data set [2] of 42 µM (≈ 13.6 µg/mL). Also, in data set [5], the basolateral-to-apical permeability (Papp B→A) at 2 h worked out at 17 ×10⁻⁶ cm/s. For the same molecule, the MIC in data set [1] came to 3.12 µg/mL (≈ 9.62 µM).
`Cc1nc(-c2ccc(-c3ccco3)cc2)sc1-c1ccnc(N)n1` yielded a kinetic solubility at 2 h in data set [2] of 14 µM (≈ 4.68 µg/mL). The minimal inhibitory concentration (MIC) in [1] amounted to 8.7 µg/mL (≈ 26 µM).
For `Cc1nc(-c2ccc(/C3=C/CCCCCC3)cc2)sc1-c1ccnc(N)n1`, the MIC in data set [1] stood at 5.6 µg/mL (≈ 14.9 µM).
For `Cc1nc(-c2ccc(C3=CCCC3)cc2)sc1-c1ccnc(N)n1`, the solubility (kinetic) at 2 h in [2] is 35 µM (≈ 11.7 µg/mL). The same molecule gave a minimum inhibitory concentration (MIC) in data set [1] of 3.12 µg/mL (≈ 9.33 µM).
`Cc1nc(-c2ccc(/C=C/C3CCCC3)cc2)sc1-c1ccnc(N)n1` had an MIC in data set [1] of 3.12 µg/mL (≈ 8.61 µM).
For `Cc1nc(-c2ccc(-c3ccoc3)cc2)sc1-c1ccnc(N)n1`, in [2], the kinetic solubility at 2 h worked out at 13 µM (≈ 4.35 µg/mL). For the same molecule, the MIC in data set [1] came out at 7.8 µg/mL (≈ 23.3 µM).
For the molecule `Cc1nc(-c2ccc(I)cc2)sc1-c1ccnc(N)n1`, the minimum inhibitory concentration (MIC) in data set [1] was greater than 25 µg/mL.
What is called MBC is the lowest tested concentration that kills the bacteria rather than only halting them. As for `CN[C@@H](CC(C)C)C(=O)N[C@H]1C(=O)N[C@@H](CC(N)=O)C(=O)N[C@H]2C(=O)N[C@H]3C(=O)N[C@H](C(=O)N[C@@H](C(=O)O)c4cc(O)cc(O)c4-c4cc3ccc4O)[C@H](O)c3ccc(c(Cl)c3)Oc3cc2cc(c3O[C@H]2O[C@@H](CO)[C@H](O)[C@@H](O)[C@@H]2O[C@@H]2C[C@@](C)(N)[C@@H](O)[C@@H](C)O2)Oc2ccc(cc2Cl)[C@H]1O`, the minimum bactericidal concentration (MBC) in data set [6] is 1 µg/mL (≈ 0.69 µM); in [7], 1 µg/mL (≈ 0.69 µM); in data set [8] it was 1 µg/mL (≈ 0.69 µM); in data set [9] it was greater than 64 µg/mL; in [10], 1 µg/mL (≈ 0.69 µM); in data set [11], greater than 64 µg/mL. In addition, the figures for the minimal bactericidal concentration (MBC) in data set [13] and in [15] were 2 µg/mL (≈ 1.38 µM) and 1 µg/mL (≈ 0.69 µM), respectively. The MIC in [12] and in data set [14] was greater than 64 µg/mL in each case. In addition, the Time in [16] is 24 h.
As for `CC(=O)NC[C@H]1CN(c2ccc(N3CCOCC3)c(F)c2)C(=O)O1` [LINEZOLID], the minimum bactericidal concentration (MBC) is 32 µg/mL (≈ 94.9 µM) in data set [6]; 16 µg/mL (≈ 47.4 µM) in data set [7]; greater than 64 µg/mL in data set [8]; 32 µg/mL (≈ 94.9 µM) in data set [9]; 8 µg/mL (≈ 23.7 µM) in data set [10]; 2 µg/mL (≈ 5.93 µM) in data set [11]. In addition, the MBC is 2 µg/mL (≈ 5.93 µM) in [13] and 4 µg/mL (≈ 11.9 µM) in [15]. Besides, the minimal inhibitory concentration (MIC) in data set [17] amounted to 1 µg/mL (≈ 2.96 µM); in data set [12] it was 1 µg/mL (≈ 2.96 µM); in data set [18], 1 µg/mL (≈ 2.96 µM); in [14], 1 µg/mL (≈ 2.96 µM); in [19] it was 32 µg/mL (≈ 94.9 µM); in data set [20], 1 µg/mL (≈ 2.96 µM). For the same molecule, the minimum inhibitory concentration (MIC) in [21] and in data set [22] was 1 µg/mL (≈ 2.96 µM) in each case.
